Out of some 130,000 compounds screened, about 900 (0.69%) were called active. The entries come from a sample that favours actives as a whole. A number with no mark means an inactive call.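 How the source made its calls: active means inhibition above a set limit, placed 3 SD over the median of all compounds (cut at about 26% in these data); inactive means the rest.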
experiment: rescue of nicotinamide-shortened yeast lifespan – S. cerevisiae, OD615, primary screen (AID 775);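 further: 0% = nicotinamide-treated wells and 100% = cells grown without nicotinamide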; conditions: S. cerevisiae growth with nicotinamide, at 10 µM, stronger effect = higher value, deaD strain in restrictive glucose medium
Summary of the method: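 Test system – modified budding yeast, DeaD strain · Compound – single dose 10 µM compound, 0.25% DMSO · Times – culture preincubation 4 h, compound exposure 48 h, both 30 °C · Detection – optical density (absorbance) at 615 nm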

SMILES	inhibition of the nicotinamide effect
Cc1c(NS(=O)(=O)c2ccc(NC3CCCC3)c([N+](=O)[O-])c2)c(=O)n(-c2ccccc2)n1C	-2.8%
COc1ccc(-n2c(C)cc(C(=O)COC(=O)c3cc(OC)c(OC)cc3NC(=O)c3cccs3)c2C)cc1	1.08%
O=C(/C=C/c1cccc([N+](=O)[O-])c1)NCCSCc1ccco1	-4.01%
O=C(COC(=O)CCCNC(=O)c1ccc(Cl)cc1)Nc1cc(Cl)ccc1Cl	5.47%
N#CCSc1nc2ccccc2c(=O)n1-c1ccccc1	-7.51%
COC(=O)c1ccccc1SC1CC(=O)N(c2cccc(C)c2)C1=O (configuration not stated)	-3.77%
O=C1CC(c2cccc(Cl)c2)CC(O)=C1C=Nc1ccccc1 (configuration not stated)	-1.47%
COC(=O)/C(C#N)=C/c1occc1C	-5.74%
Nc1nc(SCC(=O)NNc2c(Cl)cc(Cl)cc2Cl)n[nH]1	1.57%
CSCc1ccc(C(=O)Nc2cc(C)cc(C)c2)cc1	1.95%
CCC(NC(=O)c1ccccc1NC(=O)c1ccccc1)C(=O)NNC(=O)CSc1nc2ccccc2o1 (configuration not stated)	-3.91%
O=C(/C=C\NCC(=O)c1ccccc1)c1ccccc1	3.73%
CCOc1ncccc1C(=O)N(C)CC(=O)Nc1ccc(F)cc1	0.31%
O=C(Oc1ccc([N+](=O)[O-])cc1)c1ccc2ccccc2n1	75.9% (active)
COC(=O)c1ccc(NC(=O)Nc2ccc(C)cc2)cc1	-13.6%
O=C(O)C1CC(=O)N(Cc2cccnc2)C1 (configuration not stated)	-1.28%
CN(c1ccccc1)c1nc(N)c([N+](=O)[O-])c(NCc2ccco2)n1	8.11%
COc1cc(/C=N\NC(=O)c2nonc2N)c(OC)cc1Br	5.5%
CC(C)CNC(=S)NC(=O)c1ccc(Cl)cc1	-5.06%
Cc1cccc(C(=O)c2cccc(C)c2)c1	-6.29%
O=C(Cc1cccc2ccccc12)NCCC1=CCCCC1	10.1%
C/C(=N\c1nc2ccccc2n1C)c1cc(Cl)ccc1O	-13.3%
CC1CC(C)CN(S(=O)(=O)c2cccc(C(=O)N3C(=O)c4cccc(N)c4C3=O)c2)C1 (configuration not stated)	86.5% (active)
N#C/C(=C\c1ccccc1C(F)(F)F)C(=O)Nc1ccccc1F	6.56%
O=C(Cc1coc2ccc3ccccc3c12)NCc1cccs1	-1.99%

SMILES	inhibition of the nicotinamide effect
COC(=O)c1ccc(C(=O)OC)c(NC(=S)N2CCN(c3ccc(F)cc3)CC2)c1	-4.39%
Cc1ccc(C(=O)OCc2nc(N)nc(Nc3ccccc3C)n2)cc1	-3.73%
NS(=O)(=O)c1ccc(CNC(=O)c2ccc(Cl)cc2[N+](=O)[O-])cc1	3.9%
Cn1cccc1/C=C1\SC(=S)N(NC(=O)c2ccc(Cl)cc2)C1=O	3.79%
CCCc1nc2c(c(=O)c3ccccc3n2C)c(=O)n1C1CCCCCC1	47.5% (active)
Cc1cccc(N2C(=O)SC(SC(=Nc3ccccc3)Nc3ccccc3)C2=O)c1 (configuration not stated)	7.31%
CC(C)C(C)(C#N)NC(=O)CSc1nc2scc(-c3ccccc3)c2c(=O)[nH]1 (configuration not stated)	7.12%
O=c1nc2s/c(=C\c3ccco3)c(=O)n2nc1Cc1ccccc1	26.9% (active)
CCOC(=O)C(C)Sc1nc2ccccc2c(=O)n1CC1CCCCC1 (configuration not stated)	8.34%
CC(C)Oc1c(Br)cc(Br)cc1/C=N/NC(N)=S	0.87%
CCCN1Cc2cccc(C(=O)Nc3ccc(S(=O)(=O)N4CCCCCC4)cc3)c2C1=O	-3.05%
Cc1cc(O)ccc1NC1=CC(=O)CC(C)(C)C1	11.5%
Cc1csc(NC(=S)Nc2cccc(Cl)c2)n1	-1.45%
CCc1ccc2c(c1)C(c1ccc([N+](=O)[O-])cc1)=NNC(c1ccccc1)=N2	-1.67%
COc1ccc([C@H]2[C@H](C(C)=O)N3N=Cc4ccccc4C3C23C(=O)OC(C)(C)OC3=O)cc1 (some centres not stated)	30.5% (active)
Cc1nccn1CC(=O)N/N=C/c1ccc(O)c(O)c1	0.31%
Cn1cc([N+](=O)[O-])c(C(=O)Nc2cnn(Cc3ccc(F)cc3)c2)n1	10.4%
Cc1ccc(C)c2[nH]c(=O)c(CCNC(=O)c3cccs3)cc12	-0.37%
Cc1ccc(OCCOCCOc2ccc(Br)cc2/C=N\NC(=O)c2ccncc2)cc1	-1.41%
COc1ccc(/C=C(/CC(=O)Nc2ccc(C)cc2)c2nc3ccccc3s2)cc1	-0.84%
COc1ccc(S(=O)(=O)Nc2c(C)n(C)n(-c3ccccc3)c2=O)cc1	-9.71%
O=C(/C=C/Sc1ncn[nH]1)c1ccc(Cl)cc1	44.7% (active)
COc1ccc(C(CC(=O)c2ccccc2)S(=O)(=O)c2ccccc2)cc1 (configuration not stated)	-1.04%
Oc1ccc(Br)cc1C=Nc1ccc2[nH]ncc2c1	40.4% (active)
Cc1cccc(NC(=S)Nc2ccc3cn[nH]c3c2)c1	3.23%

SMILES	inhibition of the nicotinamide effect
NS(=O)(=O)c1ccc(CCNC(=S)Nc2ccc(S(N)(=O)=O)cc2)cc1	1.53%
CC1Cc2ccccc2N1C(=O)CSc1nc2ccccc2o1 (configuration not stated)	-13.2%
Cc1nnc(C)n1/N=C/c1ccc(C(C)C)cc1	1.31%
Cc1cccc(CC(=O)N2CCN=C2SCc2ccc([N+](=O)[O-])cc2)c1	-1.98%
COc1ccc(NC(=O)COC(=O)c2ccc(NS(=O)(=O)/C=C/c3ccccc3)cc2)cc1	3.99%
CCN(CC)CCn1c(/N=C/c2cc(Br)ccc2O)nc2ccccc21	37.7% (active)
Cc1cc(Cl)ccc1NC(=S)NCCCN1CCCC1=O	3.7%
Oc1c(CN2CCN(c3ccc(F)cc3)CC2)cc(Cl)c2cccnc12	-13.6%
CC1(C)CC(=O)C(N=Nc2ccc(S(=O)(=O)N3CCCCCC3)cc2)=C(O)C1	-0.81%
Cc1ccc(SCCC(=O)NC(C(C)C)C(C)C)cc1	1.38%
S=C(Nc1cccc(Cl)c1)Nc1ccc2cn[nH]c2c1	32.1% (active)
Cn1c(=O)c(C(=O)Nc2ncccn2)c(O)c2ccccc21	-13.7%
Cc1nnc(-c2ccc(Oc3ccc(C)c(C)c3)c([N+](=O)[O-])c2)o1	-6.06%
Cc1nn(CC(=O)Nc2ccc(N(C)C)cc2)c(C)c1[N+](=O)[O-]	-0.66%
O=C1Nc2cc(Cl)c(Cl)cc2N(O)N1c1cc(Cl)cc(Cl)c1	110% (active)
Cc1nnc(NC(=O)/C=C/c2ccco2)s1	-3.6%
CC(=O)Nc1ccc(S(=O)(=O)NC2(C(F)(F)F)C(=O)Nc3c2c(=O)[nH]c(=O)n3Cc2ccccc2)cc1 (configuration not stated)	2.33%
Cc1ccc(S(=O)(=O)N(CC(=O)Nc2cccc([N+](=O)[O-])c2)Cc2ccc(Cl)cc2)cc1	-5.04%
CCN1CCN(C(c2cccnc2)c2cc(Cl)c3cccnc3c2O)CC1 (configuration not stated)	30.4% (active)
Cc1cc(/C=C2/NC(=O)NC2=O)c(C)n1-c1cccnc1	-0.65%
CCN(CC(=O)NCCc1ccccc1)S(=O)(=O)c1ccc(C)cc1	5.67%
Cc1ccc(C(=O)OC2=CC(=O)CC(C)(C)C2)cc1	72.5% (active)
O=C1CC(c2ccccc2)CC(O)=C1C=NCCN1CCOCC1 (configuration not stated)	70.8% (active)
COCC(C)N=CC1=C(O)CC(C)(C)CC1=O (configuration not stated)	-1.64%
COc1ccccc1NC(=O)CCCc1c[nH]c2ccccc12	-7.92%

SMILES	inhibition of the nicotinamide effect
COC(=O)c1ccc(/C=N\n2c(C)nnc2C)cc1	27.3% (active)
Cc1cccc(OP(=O)(Nc2c(C)n(C)n(-c3ccccc3)c2=O)Oc2cccc(C)c2)c1	0%
COc1ccc(NS(=O)(=O)c2ccc(NC(=S)NC(=O)/C=C/c3ccc(C)cc3)cc2)nn1	-1.4%
O=C(NC(=O)c1ccccc1)NC(=O)c1ccccc1	-15.8%
COc1ccc(-c2cc(C(F)(F)F)nc(SCC(=O)Nc3ccc4c(c3)OCO4)n2)cc1OC	3.91%
O=C(NCC1CCCO1)c1ccc2ccccc2n1 (configuration not stated)	-8.01%
Cn1c2ccccc2c(=O)c2c(=O)n(Cc3ccco3)c(COc3ccccc3)nc21	17.5%
Cc1cc(C)c(NC(=O)c2oc3ccccc3c2COc2ccccc2)c(C)c1	0.31%
Cc1cc(NS(=O)(=O)c2ccc(NC(=S)NC(=O)c3ccc(F)cc3Cl)cc2)no1	-5.54%
O=C(Nc1cc(C(F)(F)F)ccc1Cl)C(=O)N1CCCCC1	-4.64%
Cc1cccc(NC(=O)/C=C/c2ccc3c(c2)OCO3)n1	-5.25%
CCn1c(NC(=O)c2nn(C)cc2Br)nc2ccccc21	-7.14%
CCOC(=O)c1c(NC(=O)Cn2nc(C(F)(F)F)cc2C)sc2c1CCC2	-3.99%
Cc1ccc(S(=O)(=O)Nc2ccccc2CNc2c(C)n(C)n(-c3ccccc3)c2=O)cc1	43% (active)
Cc1cc(Cl)ccc1OCCCC(=O)NCc1ccncc1	1.85%
Cc1cccc(N2Cc3ccccc3C2=NC(=O)c2ccc(Cl)nc2)c1	34.6% (active)
CC(C)(C)OC(=O)N/N=C/c1ccc(C(=O)O)cc1	-2.34%
CCOC(=O)N1CCN(C(c2cccnc2)c2ccc3cccnc3c2O)CC1 (configuration not stated)	-7.28%
CC(=C1C(=O)c2ccccc2C1=O)N1CCN(c2ccccn2)CC1	54.4% (active)
O=c1c2ccccc2nc(CSc2nnnn2-c2ccccc2)n1-c1ccccc1	-5.7%
Cc1noc(/C=C/c2ccco2)c1S(=O)(=O)N1CCC(C(=O)Nc2ccc(Cl)cn2)CC1	10.7%
Cc1sc(NC(=S)NC(=O)c2cccs2)nc1-c1ccc(CC(C)C)cc1	-13.7%

— PubChem BioAssay AID775 (SRMLSC, 2007)
